In the array DNA melting data of Ke et al. (doi:10.1101/2024.01.08.574731):

Experiments:
[1] = folding enthalpy; higher = less favourable; fluorescence melt of hairpins on a sequencing array, two-state fit; details: sodium 0.088 M
How it was run: (§1)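 Cy3 signals were normalised both to pre-quench Cy3 and to control constructs. They came from library hairpins carrying annealed Cy3 and quencher oligos on a sequenced MiSeq flow cell, imaged in 50 mM Na-HEPES pH 8.0, 25 mM NaCl, in 2.5 °C steps up to 60 °C. Bootstrapped two-state fits gave melting temperature and folding enthalpy, and four replicates were combined by inverse variance. Fitted temperatures were then raised by 9.35 °C to match UV melts.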

[2] = melting temperature; fluorescence melt of hairpins on a sequencing array, two-state fit, raised by 9.35 °C to match UV melts; details: sodium 0.088 M
How it was run: as §1

Sequence	folding enthalpy [1] [kcal/mol]	Tm [2] [°C]
GATCATAAGCATGATC ((((((....))))))	-31.5	46.5
GGGCGAGGAAACTCGCTC (.(((((....))))).)	-15.8	58.1
GATCACTCGAGTGATC ((((((....))))))	-39.9	59.4
GATCAGTCCTCTGATC ((((((....))))))	-39.7	51.1
GCGATTTCTCGC ((((....))))	-24.4	49.5
GGTATATCGAAAGATACC (((..(((....))))))	-16.3	33.6
GCAATGCGAAAGCACAGC ((..(((....)))..))	-14.9	34.3
GATCATTGACATGATC ((((((....))))))	-24.1	43.6
GCCGAAGGAAACTTTGGC (((.(((....))).)))	-39.5	51
TGAACGAAAGTTCA (((((....)))))	-20.6	53.3
GTACATCGAAAGATATAC (((.(((....))).)))	-16	29.6
GAAGGAGCGAAAGCTTTC (((..(((....))))))	-9.13	28.4
GCGATCTCGAAAGAGCGC (((..(((....))))))	-33.1	56.3
GATAGTGGAAACACTACC (.(((((....))))).)	-12.4	33.1
GTAGTCGAAAGACGTTAC ((((((....)))..)))	-12.2	35
GATCAAAATTTGATC ((((((...))))))	-26.4	39.3
GGTATCGGAAACGATATC (.(((((....))))).)	-24.1	45.7
GTATTCTCGAAAGAGTAC (((..(((....))))))	-7.69	22.9
GTACCGCGAAAGCGTTAC (((.(((....))).)))	-21	42.9
GCCCACGGAAACATGGGC (((((.(....).)))))	-30.8	50.7
GAGCGGGGAAACTCGCTC (((((.(....).)))))	-38.3	60.4
GTGTGGGGAAACCTACAC ((((.((....)).))))	-32.6	50.6
GCGAGGCGAAAGCGTGGC ((.(.((....)).).))	-15.2	48.9

Sequence	folding enthalpy [1] [kcal/mol]	Tm [2] [°C]
GATCAGTTATCTGATC ((((((....))))))	-34.2	52.1
GTCAATCGAAAGATGGAC (((.(((....))).)))	-25.5	49.2
GATCGCGAAAGCGTTATC ((((((....)))..)))	-15	28.1
GGCGCAACGAAAGTTGCC (((..(((....))))))	-8.29	47
GGCCCAGGAAACCAGGCC ((((..(....)..))))	-31.6	47
GGTAGTCGAAAGACACC (((.(((....))))))	-20.1	50.4
GATCAGACAACTGATC ((((((....))))))	-32.3	45.9
GGGACTCGAAAGAGCCC (((.(((....))))))	-28.8	54.9
GTCTGTGGAAACATAGAC ((((.((....)).))))	-31.2	44.5
GATCCGGGGCCGGATC ((((((....))))))	-41.4	61
GCACCGCGAAAGCAGCGC ((.(.((....)).).))	-18.2	46.5
GTCATCGAAAGATCTGAC ((((((....)))..)))	-10.9	23.8
GCACGGCGAAAGCTGAGC ((.(.((....)).).))	-19	55.8
GTGAACGAAAGTTTGCAC ((((((....)))..)))	-15.4	32
GTGATCGAAAGATACAC ((((((....))).)))	-22.1	35.8
GCTCACGGAAACGCGAGC ((((.((....)).))))	-51.9	53.4
GACATCGGAAACGACGTC (((.(((....))).)))	-28	43.3
GCTTCCGAAAGGAGAAGC ((((((....)))..)))	-25.6	45.7
GGTGCCGAAAGGCGCACC ((((((....)))..)))	-11	53.2
GGCGCGACGAAAGTCGCC (((..(((....))))))	-5.55	51.9
GTGTCGGGAAACCGATGC (..((((....))))..)	-23.8	46
GTCCAAGAAATTGGAC ((((((....))))))	-26.5	53
GATCTTGGCCAAGATC ((((((....))))))	-57.1	54.8

Sequence	folding enthalpy [1] [kcal/mol]	Tm [2] [°C]
GCGCAGCGAAAGCCGGGC ((.(.((....)).).))	-8.2	41.2
GTTAACGAAAGTTGAAC ((((((....))).)))	-12.8	28.2
GATCTTTCTAAGATC ((((((...))))))	-34.2	45.2
GATCGTAGCCACGATC ((((((....))))))	-39.3	56.2
GAGGAAGGAAACTCCCTC ((((.((....)).))))	-25	32.1
GATCAGTGCGCTGATC ((((((....))))))	-44.1	56.6
GATCCTTCCAGGATC ((((((...))))))	-35.2	57.2
GTAAACCGAAAGGTCTAC (((.(((....))).)))	-19.2	35.6
GCGAGCTCGAAAGAGCGC (((..(((....))))))	-9.24	54.9
GCGTCCGAAAGGAGCCGC ((((((....)))..)))	-16.9	50.1
GACAGCGGAAACGCTACC (..((((....))))..)	-11.1	24.2
GATCCGTCGTCGGATC ((((((....))))))	-36.3	60.1
GCGCTGCGAAAGCAATGC ((..(((....)))..))	-18	47.8
GCAGTGGGAAACCGTTGC (((..((....))..)))	-19.4	38.1
GGCATCGAAAGATTCGCC ((((((....)))..)))	-25.4	36.5
GAAGGCCGAAAGGCTTC (((.(((....))))))	-15.6	48.7
GGATCGGGAAACCGATTC (.(((((....))))).)	-26.6	50.6
GTGACCGAAAGGTGTCAC ((((((....)))..)))	-25.4	45.8
GCTTAAGGAAACCTAAGC (((((.(....).)))))	-22.8	35.7
GGTGCACGAAAGTGTACC (((.(((....))).)))	-38	64.5
GATTGGGGAAACTCAATC (((((.(....).)))))	-33.5	41.9
GATCAAAACCTTGATC ((((((....))))))	-32.5	44.4
GTTTGCCGAAAGGCTAAC (((.(((....))).)))	-20.1	51.7

Sequence	folding enthalpy [1] [kcal/mol]	Tm [2] [°C]
GTACGGGGAAACCCGTGC (.(((((....))))).)	-26.9	55.6
GATCACGTATGTGATC ((((((....))))))	-38.5	68.2
GCCCAGACGAAAGTCGGC (((..(((....))))))	-15.7	49.6
GGCTAGACGAAAGTCGCC (((..(((....))))))	-25.2	53.4
GAGTGGGGAAACCCATTC ((.((((....)))).))	-27.2	42.5
GACGCCGAAAGGCTTGTC ((((((....)))..)))	-13.5	41.1
GGCACTGGAAACGGTGCC (((((.(....).)))))	-50.7	60.5
GCATTGAAAAATGC (((((....)))))	-31.2	49.2
GCAACGCGAAAGCGTCGC ((.((((....)))).))	-22.2	64.7
GACTACGGAAACGCAGTC ((((.((....)).))))	-28.3	42.1
GATCAAGACATTGATC ((((((....))))))	-38.8	50.1
GCAAACGGAAACGTTCGC ((.((((....)))).))	-29.7	46.4
GATCTTTCAAAGATC ((((((...))))))	-28.5	44.5
GGAACGAAAGTTCC (((((....)))))	-33.3	64.3
GCTCGGCGAAAGCAGTGC ((.(.((....)).).))	-11.7	60.6
GATCCCTCAGGGGATC ((((((....))))))	-34.6	60.6
GGGCGCCGAAAGGCACCC (((.(((....))).)))	-22.8	67.5
GATCGAGTAGTCGATC ((((((....))))))	-34.3	55.9
GCCAAGTCGAAAGACGGC (((..(((....))))))	-25.6	52.7
GGGGTTCCGAAAGGACCC (((..(((....))))))	-32.6	56.2
GTACACGAAAGTGCGTAC ((((((....)))..)))	-10.7	30.8
GTGACGACGAAAGTCCAC (((..(((....))))))	-13	38.2
GATCCCACCCGGGATC ((((((....))))))	-41.1	60
